Results: ChEMBL document CHEMBL5252538, “β-Lactam analogues of combretastatin A-4 prevent metabolic inactivation by glucuronidation in chemoresistant HT-29 colon cancer cells” (Eur J Med Chem, 2017)
Activity calls are given as the source filed them. No cut-off for these calls is given here.

Key:
[1] = system: HL-60; assay: Antiproliferative activity against […] human HL-60 cells assessed as inhibition of cell growth incubated for 72 hrs by alamar blue assay; type: functional, cell-based; conditions: HL-60, 72 h
Summary of the method: (§1)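 Cells seeded 24 h before treatment (HL-60 4 × 10⁴, MCF-7 5 × 10³ per well), then given medium, vehicle (1% ethanol v/v) or serial dilutions (eight concentrations) for 72 h. Alamar Blue (10% v/v) added for 3–5 h at 37 °C in the dark, fluorescence read at ex 530/em 590 nm. Viability expressed relative to vehicle (100%), IC50 from dose–response curves; three experiments in triplicate.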

[2] = target: T1, Tubulin (Homo sapiens) (UniProt P68371+Q9H4B7+P0DPH7+P68366+Q13509+Q71U36+P04350+Q3ZCM7+P07437+P68363+Q9BQE3+Q6PEY2+Q13885+Q9BVA1+Q9BUF5); assay: Induction of microtubule disruption in human HT-29 cells assessed as effect on microtubule organization at 1 uM incubated for 16 hrs by immunofluorescence based confocal microscopic analysis; type: cell-based
[3] = system: HT-29; assay: Induction of cell cycle arrest in human HT-29 cells assessed as accumulation of cells at G2/M phase at 1 uM incubated for 24 hrs in presence of 2,3-bis(amino((2-aminophenyl)thio)methylene)succinonitrile by RAase A/PI staining based flow cytometry analysis (reference value: 16%); type: functional
[4] = system: HT-29; assay: Induction of cell cycle arrest in human HT-29 cells assessed as accumulation of cells at G0/G1 phase at 1 uM incubated for 24 hrs by RAase A/PI staining based flow cytometry analysis (reference value: 57%); type: functional
[5] = system: HT-29; assay: Induction of cell cycle arrest in human HT-29 cells assessed as accumulation of cells in G2/M phase at 1 uM incubated for 24 to 72 hrs by RNase/PI staining based flow cytometry analysis; type: functional; conditions: time 24-72 hrs
[6] = system: HT-29; assay: Induction of cell cycle arrest in human HT-29 cells assessed as accumulation of cells in sub-G1 phase at 1 uM incubated for 72 hrs by RNase/PI staining based flow cytometry analysis (reference value: 6%); type: functional
[7] = system: MCF7; assay: Antiproliferative activity against […] human MCF7 cells assessed as inhibition of cell growth incubated for 72 hrs by alamar blue assay; type: functional, cell-based; conditions: MCF7, 72 h; summary of the method: as §1
[8] = system: HT-29; assay: Induction of cell cycle arrest in human HT-29 cells assessed as accumulation of cells at G0/G1 phase at 1 uM incubated for 24 hrs in presence of 2,3-bis(amino((2aminophenyl)thio)methylene)succinonitrile by RAase A/PI staining based flow cytometry analysis (reference value: 57%); type: functional
[9] = system: HT-29; assay: Antiproliferative activity against combretastatin A-4 resistant human HT-29 cells assessed as inhibition of cell growth incubated for 72 hrs by SRB assay; type: functional, cell-based; conditions: HT-29, 72 h
Summary of the method: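 HT-29 (DMEM Glutamax, 10% FBS) seeded at 1 × 10⁴ cells/well, treated after 24 h with vehicle (1% ethanol v/v) or serial dilutions (eight concentrations) for 72 h; viability measured by sulforhodamine B protocol. Percent viability relative to vehicle control, IC50 from dose–response curves; mean of three experiments in triplicate.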

[10] = system: HT-29; assay: Induction of cell cycle arrest in human HT-29 cells assessed as accumulation of cells at G2/M phase at 1 uM incubated for 24 hrs by RAase A/PI staining based flow cytometry analysis (reference value: 16%); type: functional
[11] = system: HT-29; assay: Induction of cell cycle arrest in human HT-29 cells assessed as accumulation of cells at G2/M phase at 0.5 uM incubated for 72 hrs by RNase/PI staining based flow cytometry analysis relative to control; type: functional
Summary of the method: (§2)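 HT-29 treated with vehicle (0.1% ethanol v/v) or compound at 0.5 µM for 24, 48 and 72 h. Adherent plus detached cells collected, fixed overnight in ice-cold 70% ethanol at −20 °C, stained with PI (50 µg/mL) plus RNase A (50 µg/mL) 30 min at 37 °C. 10,000 cells analysed by flow cytometry at 488 nm; sub-G1, G0/G1, G2/M gated on DNA content; mean of three experiments.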

[12] = target: T1, Tubulin (Homo sapiens); assay: Induction of microtubule disruption in human HT-29 cells assessed as complete loss of microtubule structure incubated for 16 hrs by immunofluorescence based confocal microscopic analysis; type: cell-based
Summary of the method: (§3)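 Fixed in 4% paraformaldehyde, permeabilised in 0.5% Triton X-100, blocked in 5% BSA, stained with anti-α-tubulin-FITC (DM1A, 1:100, 2 h) and Alexa Fluor 488, DAPI counterstain; confocal imaging, three occasions.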

[13] = system: HT-29; assay: Induction of cell cycle arrest in human HT-29 cells assessed as reduction in cells in S phase at 0.5 uM incubated for 72 hrs by RNase/PI staining based flow cytometry analysis; type: functional; summary of the method: as §2
[14] = system: HT-29; assay: Induction of cell cycle arrest in human HT-29 cells assessed as accumulation of cells in sub-G1 phase at 0.5 uM incubated for 72 hrs by RNase/PI staining based flow cytometry analysis (reference value: 6%); type: functional; summary of the method: as §2
[15] = target: T1, Tubulin (Homo sapiens); assay: Induction of microtubule disruption in human HT-29 cells assessed as appearance of multiple micronucleus incubated for 16 hrs by immunofluorescence based confocal microscopic analysis; type: cell-based; summary of the method: as §3
[16] = system: HT-29; assay: Induction of cell cycle arrest in human HT-29 cells assessed as reduction in cells in G0 phase at 0.5 uM incubated for 72 hrs by RNase/PI staining based flow cytometry analysis; type: functional; summary of the method: as §2

Activity [12]	SMILES	IC50 [1] [nM]	Activity [2]	Activity [3] [%]	Activity [4] [%]	Activity [5]	Activity [6] [%]	IC50 [7] [nM]	Activity [8] [%]	IC50 [9] [nM]	Activity [10] [%]	Activity [11] [%]	Activity [13]	Activity [14] [%]	Activity [15]	Activity [16]
–	COc1ccc(C2C(c3ccccc3)C(=O)N2c2cc(OC)c(OC)c(OC)c2)cc1O (mixture of isomers)	2	inactive	58	60	inactive	5	4	26	430	16	–	–	–	–	–
Active	COc1ccc(C2C(c3ccccc3)C(=O)N2c2cc(OC)c(OC)c(OC)c2)cc1 (mixture of isomers)	24	–	–	–	–	–	15	–	22	–	50	Active	19	Active	Active
